Results published in ChEMBL document CHEMBL3588752, “Synthesis and in Vitro Anticancer Activity of the First Class of Dual Inhibitors of REV-ERBβ and Autophagy” (J Med Chem, 2015).
pIC50: −log10 of the molar value. The source made the active and inactive calls. The rule behind the calls is not given here.

How the values were obtained:
BT-474 [1] = assay: Cytotoxicity against human BT474 cells assessed as reduction in cell number incubated for 72 hrs; format: functional, cell-based; conditions: BT-474, 72 h
How it was run: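 Cells seeded at 2000/well and left overnight, then exposed 72 h to seven 3-fold serial dilutions from 100 µM. Cell number read by CyQUANT DNA dye (independent of metabolism), relative to vehicle as 100%. BT-474 grown in high-glucose DMEM, 4 mM L-glutamine, 10% FBS, 0.25 mM pyruvate.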

LNCaP [2] = assay: Reduction in GFP expression in human LNCAP cells transfected with plasmids co-expressing GFP and shRNAs against REV-ERBbeta followed by compound treatment 24 hrs post-transfection and measured 48 hrs post dose; format: functional, cell-based
[3] = Inhibition of cell proliferation of lung cancer cells (unknown origin); format: functional, cell-based; conditions: Cancer cell lines
[4] = Cytotoxicity against human SKBR3 cells assessed as reduction in cell number incubated for 72 hrs; format: functional, cell-based; conditions: SK-BR-3, 72 h
How it was run: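 McCoy's medium plus 10% FBS; 2000 cells/well, overnight attachment, 72 h treatment with seven 3-fold dilutions from 100 µM (900 µM top for the reference autophagy inhibitor). CyQUANT cell number as % of vehicle. IC50 by log(inhibitor)–response fitting, mean ± SEM of ≥6 experiments.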

MDA-MB-361 = assay: Cytotoxicity against human MDA-MB-361 cells assessed as reduction in cell number incubated for 72 hrs; format: functional, cell-based; conditions: MDA-MB-361, 72 h
How it was run: (§1)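 RPMI-1640 with 4 mM L-glutamine and 10% FBS for culture. 2000 cells/well seeded overnight, then 72 h exposure to seven 3-fold dilutions (top 100 µM; top 900 µM for the reference autophagy inhibitor in MDA-MB-361). Cell number by CyQUANT relative to vehicle. IC50 from concentration–response curves, mean ± SEM, n ≥ 6.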

HepG2 [5] = assay: Reduction in GFP expression in human HepG2 cells transfected with plasmids co-expressing GFP and shRNAs against REV-ERBbeta followed by compound treatment 24 hrs post-transfection and measured 48 hrs post dose; format: functional, cell-based
[6] = Inhibition of cell proliferation of PDAC cells (unknown origin); format: functional, cell-based
LNCaP [7] = assay: Cytotoxicity against human LNCAP cells assessed as reduction in cell number incubated for 72 hrs; format: functional, cell-based; how it was run: as §1
[8] = Reduction in GFP expression in human SKBR3 cells transfected with plasmids co-expressing GFP and shRNAs against REV-ERBbeta followed by compound treatment 24 hrs post-transfection and measured 48 hrs post dose; format: functional, cell-based; conditions: SK-BR-3
[9] = Inhibition of cell proliferation of breast cancer cells (unknown origin); format: functional, cell-based; conditions: Cancer cell lines
HepG2 [10] = assay: Cytotoxicity against human HepG2 cells assessed as reduction in cell number incubated for 72 hrs; format: functional, cell-based; conditions: HepG2, 72 h
How it was run: (§2)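 Grown in high-glucose DMEM with 4 mM L-glutamine, 10% FBS and 0.5 mM sodium pyruvate. Seeded at 2000 cells/well overnight, then treated 72 h with seven 3-fold dilutions from 100 µM. Cell number by CyQUANT, % of vehicle. IC50 by log(inhibitor)–response fit, mean ± SEM, n ≥ 6.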

MCF7 = assay: Cytotoxicity against human MCF7 cells assessed as reduction in cell number incubated for 72 hrs; format: functional, cell-based; conditions: MCF7, 72 h; how it was run: as §2
[11] = target: T1, Nuclear receptor subfamily 1 group D member 2 (Homo sapiens) (UniProt Q14995); assay: Inhibition of REV-ERBbeta in human SKBR3 cells assessed as […] at 10 uM incubated for 16 hrs by immunoblot method; format: cell-based; conditions: SK-BR-3
T1 sequence (whole entry): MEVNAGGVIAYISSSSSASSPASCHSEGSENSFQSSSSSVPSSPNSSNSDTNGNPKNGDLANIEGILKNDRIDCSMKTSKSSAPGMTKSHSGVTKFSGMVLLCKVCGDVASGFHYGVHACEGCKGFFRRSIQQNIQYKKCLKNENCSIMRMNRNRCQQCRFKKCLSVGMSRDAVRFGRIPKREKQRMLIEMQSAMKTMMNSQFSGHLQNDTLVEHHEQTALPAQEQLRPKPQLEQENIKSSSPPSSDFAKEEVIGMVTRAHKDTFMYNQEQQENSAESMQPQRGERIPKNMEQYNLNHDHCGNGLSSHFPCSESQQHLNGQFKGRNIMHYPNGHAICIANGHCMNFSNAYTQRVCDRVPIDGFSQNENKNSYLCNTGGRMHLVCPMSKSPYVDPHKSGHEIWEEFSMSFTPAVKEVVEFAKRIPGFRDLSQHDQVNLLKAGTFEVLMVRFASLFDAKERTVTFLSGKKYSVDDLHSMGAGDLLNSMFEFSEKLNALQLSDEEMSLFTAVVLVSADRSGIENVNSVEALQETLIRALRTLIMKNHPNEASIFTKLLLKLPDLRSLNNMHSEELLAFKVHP

HepG2 [12] = assay: Inhibition of autophagy in human HepG2 cells assessed as increase in GFP/RFP/LC3 chimera protein levels at 30 uM incubated for 4 hrs by fluorescent microscopy; format: functional, cell-based
How it was run: (§3)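 Cells transduced with LC3 fused to acid-sensitive GFP and acid-insensitive RFP. Compound or DMSO vehicle added 48 h post-transduction. After 4 h, GFP and RFP fluorescent dots counted by fluorescence microscopy.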

[13] = target: T1, Nuclear receptor subfamily 1 group D member 2 (Homo sapiens); assay: Inhibition of REV-ERBbeta in human HepG2 cells assessed as […] at 10 uM incubated for 16 hrs by immunoblot method; format: cell-based
SK-BR-3 = assay: Inhibition of autophagy in human SKBR3 cells assessed as increase in GFP/RFP/LC3 chimera protein levels at 30 uM incubated for 4 hrs by fluorescent microscopy; format: functional, cell-based; how it was run: as §3
LNCaP [14] = assay: Potency index, ratio of IC50 for chloroquine to IC50 for test compound against human LNCAP cells assessed as reduction in cell number incubated for 72 hrs; format: functional
How it was run: (§4)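 HepG2 was grown in high-glucose DMEM with 4 mM L-glutamine, 10% FBS and 0.5 mM pyruvate; LNCaP in RPMI-1640 with 4 mM L-glutamine and 10% FBS. Cells were seeded at 2000/well, left overnight, then given seven 3-fold dilutions from 100 µM for 72 h. Cell number was read by CyQUANT DNA stain against vehicle (100%). IC50s came from log(inhibitor)–response fits, ≥6 experiments, and chloroquine IC50 was divided by test IC50.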

HMEC = assay: Cytotoxicity against HMEC cells assessed as reduction in cell number incubated for 72 hrs; format: cell-based; conditions: Homo sapiens
[15] = target: T2, Nuclear receptor subfamily 1 group D member 2 (Homo sapiens, UniProt Q14995); assay: Inhibition of REV-ERBbeta (unknown origin) expressed in HEK293 cells incubated for 24 hrs assessed as inhibition of receptor-mediated transcriptional repression by REV-ERB luciferase reporter assay; format: cell-based
T2 sequence (Q14995 whole entry): T1 sequence (whole entry)
How it was run: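 HEK-293 co-transfected with a REV-ERBβ expression plasmid and a reporter with two REV-ERB response elements driving Cypridina luciferase. Compounds added the next day; luciferase activity read after 24 h. IC50 from concentration–response plots, mean ± SEM, N ≥ 6.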

BT-474 [16] = assay: Inhibition of autophagy in human BT474 cells assessed as increase in LC3-II protein levels at 10 uM by immunoblot method; format: functional, cell-based
How it was run: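 BT-474 exposed 4 h at 10 µM. Protein extracted in RIPA buffer and immunoblotted for LC3B and GAPDH in TBS-T with 5% BSA. HRP secondary at 1:20000, ECL detection. Band densitometry reported as LC3B/GAPDH ratio.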

[17] = target: T1, Nuclear receptor subfamily 1 group D member 2 (Homo sapiens); assay: Inhibition of REV-ERBbeta in human BT474 cells assessed as increase in BMAL1 expression at 10 uM incubated for 16 hrs by immunoblot method; conditions: BT-474
LNCaP [18] = assay: Inhibition of autophagy in human LNCAP cells assessed as increase in GFP/RFP/LC3 chimera protein levels at 30 uM incubated for 4 hrs by fluorescent microscopy; format: functional, cell-based; how it was run: as §3
[19] = Toxicity against human BT474 cells assessed as reduction in cell number at 10 uM incubated for 16 hrs; format: cell-based; conditions: bt-474, 16 h
[20] = target: T1, Nuclear receptor subfamily 1 group D member 2 (Homo sapiens); assay: Inhibition of REV-ERBbeta in human LNCAP cells assessed as […] at 10 uM incubated for 16 hrs by immunoblot method; format: cell-based
BT-474 [21] = assay: Lysosomotropic activity in human BT474 cells assessed as […] incubated for 24 hrs by lysosomotropy assay; format: functional, cell-based; conditions: BT-474, 24 h
How it was run: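 Seeded at 2000 cells/well overnight, then treated. Lysosomal staining (LysoTracker fluorescence) measured 24 h post-treatment. IC50 from concentration–response plots, mean ± SEM, N ≥ 6.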

HepG2 [22] = assay: Potency index, ratio of IC50 for chloroquine to IC50 for test compound against human HepG2 cells assessed as reduction in cell number incubated for 72 hrs; format: functional; how it was run: as §4

CN1CCN(Cc2cc(CNC3(c4ccccc4F)CCC3)ccc2O)CC1
pIC50 (BT-474 [1]): < 4.00

CCN(CC)CCCC(C)Nc1ccnc2cc(Cl)ccc12 (racemic) [CHLOROQUINE]
Activity (LNCaP [2]): Active | pIC50 [3]: < 4.00 | pIC50 [4]: 4.30 | pIC50 (MDA-MB-361): 4.01 | Activity (HepG2 [5]): Active | pIC50 [6]: 5.00 | pIC50 (LNCaP [7]): 4.48 | Activity [8]: Active | pIC50 [9]: < 4.00 | pIC50 (HepG2 [10]): 4.60 | pIC50 (MCF7): 4.63

CN1CCC(Cc2cccc(CNC3(c4ccc(F)cc4)CCCC3)c2)CC1
inhibition [11]: Active | inhibition (HepG2 [12]): Active | inhibition [13]: Active | pIC50 (BT-474 [1]): 5.68 | pIC50 [4]: 4.80 | inhibition (SK-BR-3): Active | Ratio IC50 (LNCaP [14]): 4 | pIC50 (MDA-MB-361): 4.51 | pIC50 (HMEC): < 4.00 | pIC50 [15]: 5.87 | pIC50 (LNCaP [7]): 5.06 | inhibition (BT-474 [16]): Active | inhibition [17]: Active | inhibition (LNCaP [18]): Active | Activity [19]: Non-toxic | pIC50 (HepG2 [10]): 5.56 | inhibition [20]: Active | pIC50 (BT-474 [21]): 5.00 | pIC50 (MCF7): 5.66 | Ratio IC50 (HepG2 [22]): 10

CN1CCN(Cc2ccccc2CNC2(c3ccccc3F)CCCC2)CC1
pIC50 (BT-474 [1]): < 4.00

CN1CCN(Cc2cc(CNC3(c4cccc(F)c4)CCCC3)ccc2O)CC1
pIC50 (BT-474 [1]): 4.85 | pIC50 (HMEC): < 4.00

CCN1CCN(Cc2cc(CNC3(c4ccccc4F)CCCC3)ccc2O)CC1
pIC50 (BT-474 [1]): 4.41 | pIC50 (HMEC): < 4.00

CN1CCN(Cc2cc(CNC3(c4ccccc4F)CCCC3)ccc2O)CC1
pIC50 (BT-474 [1]): 4.52 | pIC50 (HMEC): < 4.00 | pIC50 [15]: 4.76 | inhibition (BT-474 [16]): Active | inhibition [17]: Active | Activity [19]: Non-toxic | pIC50 (BT-474 [21]): 5.00

CN1CCN(Cc2cc(CNCc3ccccc3F)ccc2O)CC1
pIC50 (BT-474 [1]): < 4.00

CC(C)N1CCN(Cc2cc(CNC3(c4ccccc4F)CCCC3)ccc2O)CC1
pIC50 (BT-474 [1]): 4.48 | pIC50 (HMEC): < 4.00

CN1CCN(Cc2cc(CNC3(c4ccccc4F)CCCCC3)ccc2O)CC1
pIC50 (BT-474 [1]): 4.51 | pIC50 (HMEC): < 4.00

COc1ccccc1C1(NCc2ccc(O)c(CN3CCN(C)CC3)c2)CCCC1
pIC50 (BT-474 [1]): 4.51 | pIC50 (HMEC): 4.76

CN1CCN(Cc2cc(CNC(C)(C)c3ccccc3F)ccc2O)CC1
pIC50 (BT-474 [1]): < 4.00

COc1cccc(C2(NCc3ccc(O)c(CN4CCN(C)CC4)c3)CCCC2)c1
pIC50 (BT-474 [1]): 4.93 | pIC50 (HMEC): 4.88

Oc1ccc(CNC2(c3ccccc3F)CCCC2)cc1CN1CCN(c2ccccc2)CC1
pIC50 (BT-474 [1]): 4.42 | pIC50 (HMEC): < 4.00

Oc1ccc(CNC2(c3ccccc3F)CCCC2)cc1CN1CCN(Cc2ccccc2)CC1
pIC50 (BT-474 [1]): 4.46 | pIC50 (HMEC): < 4.00

CN1CCN(Cc2cc(CNC3(c4ccccc4)CCCC3)ccc2O)CC1
pIC50 (BT-474 [1]): 4.56 | pIC50 (HMEC): < 4.00
